Experimental data as given in the M2OR odorant receptor database.

Each compound was assayed against T1, OR2T4 (Homo sapiens) (UniProt Q8NH00). Conditions: stereoisomer not certain.
T1 sequence (whole entry): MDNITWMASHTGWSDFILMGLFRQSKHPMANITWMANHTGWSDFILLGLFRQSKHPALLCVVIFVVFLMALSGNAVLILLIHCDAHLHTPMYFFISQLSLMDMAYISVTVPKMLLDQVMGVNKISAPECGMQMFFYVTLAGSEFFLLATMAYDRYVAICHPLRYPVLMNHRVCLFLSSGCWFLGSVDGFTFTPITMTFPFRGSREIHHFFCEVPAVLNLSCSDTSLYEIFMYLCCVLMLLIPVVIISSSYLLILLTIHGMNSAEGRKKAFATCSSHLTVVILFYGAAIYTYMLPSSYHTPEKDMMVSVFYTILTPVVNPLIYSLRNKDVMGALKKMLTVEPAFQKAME
How it was run: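 Whether a receptor–molecule pair is responsive (active) rests on the original authors' judgment that its measured signal was statistically different from baseline. Pairs without that judgment are non-responsive (inactive). Sources used varied assay methods, commonly transient luciferase assays in mammalian cell lines.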
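Note: active if original authors judged signal statistically different from baseline.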

Structure (SMILES) | odorant receptor agonist call
CCCCCCCC(=O)OCC | inactive
C=C(C)C1CC=C(C)CC1 (stereo not given) | inactive
CCCCCCCCCCCCCC(=O)OC | inactive
CCC(O)CC | inactive
CC(C)=CCCC(C)=CCCC(C)=CCO | inactive
CC(C)(C)c1ccccc1 | inactive
CCCC(=O)CC | inactive
COc1ccc2[nH]cc(CCNC(C)=O)c2c1 | inactive
Cc1cccc(C)c1C | inactive
CCCCCCCCCCCCO | inactive
CCCCCCCCCCCCCCCCCC(=O)OC | inactive
CCCCCCCCCCCC(=O)O | inactive
CCCCCCCCCC(=O)OCC | inactive
CC(CC=O)c1ccccc1 (stereo not given) | inactive
CCCCC(=O)C(C)=O | inactive
CCCCCCCCCCCCCCCC(=O)OCC | inactive
CCCCCCCC(=O)OC | inactive
CCCO | inactive
CCCCOCC(C)O (stereo not given) | inactive
CCCCCCC(=O)[O-].[H+] | inactive

Structure (SMILES) | odorant receptor agonist call
CCC(C)CO (stereo not given) | inactive
CCCCCCCCCCCCCC(=O)OCC | inactive
CCCCCCCCCC(=O)OC | inactive
CCCCCCCCCCCC(=O)OC | inactive
CCCCCCCCCCCCCCCCCC(=O)[O-].[H+] | inactive
CC(C=O)Cc1ccc(C(C)(C)C)cc1 (stereo not given) | active
CCCCCCCCCCCCCCCCCC(=O)OCC | inactive
CCCCCCCC(=O)[O-].[H+] | inactive
C=C1CCC2CC1C2(C)C (stereo not given) | inactive
CC(=O)O | inactive
Cc1cnc(C)cn1 | inactive
CCC(=O)O | inactive
CC(O)C(=O)[O-].[H+] (stereo not given) | inactive
CCCCCCCCO | inactive
CCCCCCCCCCCCCC(=O)O | inactive
CCCCCCCCCCCCCCC(=O)O | inactive
CCCCCCCCCCCC(=O)OCC | inactive
CCCCCCCCCCCCCCCC(=O)[O-].[H+] | inactive
O=c1ccc2ccccc2o1 | inactive
CCCCCCCCCCCCCCCC(=O)OC | inactive
